# Measurements as given in ChEMBL document CHEMBL1629439, “High-throughput identification of antibacterials against methicillin-resistant Staphylococcus aureus (MRSA) and the transglycosylase” (Bioorg Med Chem, 2010).
# Experiments:
# [1] = system: Stenotrophomonas maltophilia; experiment: Antimicrobial activity against Stenotrophomonas maltophilia ATCC 13637 after 18 to 24 hrs by alamar blue assay; type: functional; settings: Stenotrophomonas maltophilia, ATCC 13637; read-out: MIC
# Procedure, shortened: (§1)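 Broth microdilution per NCCLS in Mueller-Hinton broth, 8-point twofold dilutions, 384-well format. Exponential-phase cells at 5 × 10^5 cells/ml incubated with compound 18–24 h at 37 °C, then 20% Alamar blue added and fluorescence read. MIC90 taken as the lowest concentration preventing at least 90% bacterial growth.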
# Staphylococcus aureus [2] = experiment: Antimicrobial activity against methicillin-resistant Staphylococcus aureus isolate NTUH4722 after 18 to 24 hrs by alamar blue assay; type: functional
# Procedure, shortened: (§2)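 Broth microdilution per NCCLS standard, Mueller-Hinton broth, 8-point twofold dilutions; exponentially growing cells at 5 10^5 cells/ml with compound, 18–24 h at 37 C; 20% Alamar blue added, fluorescence read; MIC90 taken as lowest concentration preventing at least 90% growth.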
# [3] = Inhibition of transglycosylase assessed as inhibition of NBD- labelled lipid II polymerization at 100 uM
# Procedure, shortened: (§3)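 100 µM NBD-labelled lipid II incubated 30 min with full-length PBP (EC, SA or Mtb) and 10 ng/µl N-acetylmuramidase in 50 mM Tris-HCl pH 8.0, 10 mM MgCl2, 0.1% Triton X-100, 10% DMSO, 15% MeOH. Supernatant run on anion-exchange HPLC with 20 mM–0.5 M ammonium acetate gradient. Inhibition calculated from substrate peak-area percentage. IC50 determined. S. aureus strains share one SA enzyme.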
# [4] = system: Mycolicibacterium smegmatis; experiment: Antimicrobial activity against Mycobacterium smegmatis BCRC 11565 after 18 to 24 hrs by alamar blue assay; type: functional; settings: Mycolicibacterium smegmatis, BCRC 11565; read-out: MIC; procedure, shortened: as §1
# Pseudomonas aeruginosa = experiment: Antimicrobial activity against Pseudomonas aeruginosa ATCC 25619 after 18 to 24 hrs by alamar blue assay; type: functional; settings: Pseudomonas aeruginosa, ATCC 25619; read-out: MIC; procedure, shortened: as §1
# Staphylococcus aureus [5] = experiment: Antimicrobial activity against methicillin-resistant Staphylococcus aureus ATCC 33592 after 18 to 24 hrs by alamar blue assay; type: functional; settings: Staphylococcus aureus, ATCC 33592; read-out: MIC; procedure, shortened: as §2
# Acinetobacter baumannii = experiment: Antimicrobial activity against Acinetobacter baumannii ATCC 49139 after 18 to 24 hrs by alamar blue assay; type: functional; settings: Acinetobacter baumannii, ATCC 49139; read-out: MIC; procedure, shortened: as §1
# [6] = Displacement of fluorescein-labeled moenomycin from transglycosylase at 100 uM after 30 mins by fluorescence anisotropy binding assay
# Staphylococcus aureus [7] = experiment: Antimicrobial activity against Staphylococcus aureus ATCC 29213 after 18 to 24 hrs by alamar blue assay
# Staphylococcus aureus [8] = experiment: Antimicrobial activity against oxacillin- and methicillin-resistant Staphylococcus aureus isolate Sa-OXA-R2 after 18 to 24 hrs by alamar blue assay; type: functional; procedure, shortened: as §2
# [9] = Inhibition of transglycosylase assessed as inhibition of NBD- labelled lipid II polymerization; procedure, shortened: as §3
# Bacillus subtilis = experiment: Antimicrobial activity against Bacillus subtilis ATCC 23857 after 18 to 24 hrs by alamar blue assay; type: functional; procedure, shortened: as §1
# Escherichia coli = experiment: Antimicrobial activity against Escherichia coli ATCC […] after 18 to 24 hrs by alamar blue assay; type: functional; settings: Escherichia coli; read-out: MIC; procedure, shortened: as §1
# Serratia marcescens = experiment: Antimicrobial activity against Serratia marcescens ATCC 14756 after 18 to 24 hrs by alamar blue assay; type: functional; settings: Serratia marcescens, ATCC 14756; read-out: MIC; procedure, shortened: as §1
Compound,MIC [1],MIC (Staphylococcus aureus [2]),inhibition [3],MIC [4],MIC (Pseudomonas aeruginosa),MIC (Staphylococcus aureus [5]),MIC (Acinetobacter baumannii),inhibition [6],MIC (Staphylococcus aureus [7]),MIC (Staphylococcus aureus [8]),IC90 [9],MIC (Bacillus subtilis),MIC (Escherichia coli),MIC (Serratia marcescens)
O=C(Nc1cc(Cl)ccc1Oc1ccccc1)c1cc(Br)cc(Br)c1O,16 µg/mL,0.5 µg/mL,100%,0.5 µg/mL,16 µg/mL,0.25 µg/mL,16 µg/mL,97%,0.5 µg/mL,0.5 µg/mL,50 µM,< 0.03 µg/mL,8 µg/mL,16 µg/mL
O=C(Nc1ccc(Cl)c(Cl)c1)c1cc(Cl)ccc1NS(=O)(=O)c1ccc(Cl)cc1,> 256 µg/mL,0.25 µg/mL,0%,> 64 µg/mL,> 256 µg/mL,0.25 µg/mL,> 256 µg/mL,98%,0.25 µg/mL,0.25 µg/mL,,< 0.03 µg/mL,> 256 µg/mL,> 256 µg/mL
O=C(Nc1ccc(Cl)c(Cl)c1)c1ccc([N+](=O)[O-])o1,32 µg/mL,4 µg/mL,0%,0.5 µg/mL,128 µg/mL,2 µg/mL,12 µg/mL,96%,2 µg/mL,> 4 µg/mL,,0.06 µg/mL,256 µg/mL,32 µg/mL
O=C(c1ccc(Cl)cc1)c1cc(NC(=O)c2cc(Cl)cc(Br)c2O)c(Cl)cc1Cl,16 µg/mL,0.25 µg/mL,90%,0.5 µg/mL,16 µg/mL,0.25 µg/mL,16 µg/mL,92%,0.25 µg/mL,0.25 µg/mL,100 µM,< 0.03 µg/mL,8 µg/mL,16 µg/mL
CN1C(=O)c2ccccc2Sc2ccc(NC(=O)c3ccc([N+](=O)[O-])o3)cc21,32 µg/mL,0.5 µg/mL,0%,0.5 µg/mL,128 µg/mL,1 µg/mL,12 µg/mL,91%,2 µg/mL,2 µg/mL,,0.06 µg/mL,256 µg/mL,32 µg/mL
CCN(CC)c1cc(C)c2cc(NC(=O)c3ccc([N+](=O)[O-])o3)ccc2n1,32 µg/mL,> 4 µg/mL,0%,0.5 µg/mL,128 µg/mL,> 4 µg/mL,12 µg/mL,90%,2 µg/mL,> 4 µg/mL,,0.06 µg/mL,256 µg/mL,32 µg/mL
"O=C(Nc1ccc(Cl)c(Cl)c1)c1cc(Cl)cc(Cl)c1O [3,3',4',5-TETRACHLOROSALICYLANILIDE]",16 µg/mL,1 µg/mL,0%,0.5 µg/mL,16 µg/mL,1 µg/mL,16 µg/mL,90%,0.25 µg/mL,1 µg/mL,,< 0.03 µg/mL,8 µg/mL,16 µg/mL
Cc1c(CCC(=O)O)c(=O)oc2c(C)c3occ(-c4ccc(Cl)cc4)c3cc12,> 256 µg/mL,2.5 µg/mL,0%,1 µg/mL,> 256 µg/mL,1.25 µg/mL,> 256 µg/mL,97%,2.5 µg/mL,2.5 µg/mL,,> 64 µg/mL,> 256 µg/mL,> 256 µg/mL
COc1cccc(-c2coc3c(C)c4oc(=O)c(CCC(=O)O)c(C)c4cc23)c1,> 256 µg/mL,2.5 µg/mL,0%,1 µg/mL,> 256 µg/mL,2.5 µg/mL,> 256 µg/mL,90%,2.5 µg/mL,2.5 µg/mL,,> 64 µg/mL,> 256 µg/mL,> 256 µg/mL
